Calls of active or inactive are those of the source.
Tests used:
[1] = system: KB-VIN; assay: Induction of apoptosis in human KB-VIN cells assessed as increase in cleaved caspase-3 expression by Western blot analysis; assay type: functional, cell-based
Method in brief: (§1)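 Resistant KB cells attached overnight, then drug-treated at the stated concentrations and times (24 h or 48 h). Lysates were immunoblotted for cleaved PARP, caspase-3, -8 and -9, and γH2AX, with anti-mouse or anti-rabbit IgG secondaries.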

[2] = Antiproliferative activity against human KB7D cells incubated for 48 hrs by SRB assay; assay type: functional
Method in brief: (§2)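 KB parental and resistant sublines kept in RPMI 1640 with 5% FBS at 37 °C, 5% CO2. Cells plated, left overnight, then given graded compound concentrations for 48 h. A time-zero plate was fixed with 10% TCA at dosing. Cells were stained with 0.4% SRB in 1% acetic acid, unbound dye washed off, bound dye dissolved in 10 mM Tris base, and absorbance read at 515 nm.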

[3] = system: KB-VIN; assay: Induction of apoptosis in human KB-VIN cells assessed as increase in cleaved caspase-9 expression at 0.05 uM measured after 48 hrs by Western blot analysis; assay type: functional, cell-based; method in brief: as §1
[4] = system: KB-VIN; assay: Induction of apoptosis in human KB-VIN cells assessed as increase in cleaved caspase-8 expression at 0.05 uM measured after 48 hrs by Western blot analysis; assay type: functional, cell-based; method in brief: as §1
[5] = molecular target: T1, Tubulin (Homo sapiens) (UniProt P68371+Q9H4B7+P0DPH7+P68366+Q13509+Q71U36+P04350+Q3ZCM7+P07437+P68363+Q9BQE3+Q6PEY2+Q13885+Q9BVA1+Q9BUF5); assay: Induction of microtubule disruption in human KB7D cells assessed as polymerized fraction at 1 uM measured after 16 hrs by SDS-PAGE analysis (reference value: 26.4 to 29%); assay type: cell-based
Method in brief: (§3)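 KB-Vin or KB-7D cells treated 16 h, then lysed 5 min at 37 °C in the dark in hypotonic buffer (1% NP-40, 1 mmol/L MgCl2, 2 mmol/L EGTA, 50 mmol/L Tris-HCl pH 6.8, protease inhibitors). Spun 13000 rpm, 10 min, room temperature. Soluble supernatant and resuspended polymerized pellet run on SDS-PAGE.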

[6] = system: KB-VIN; assay: Induction of apoptosis in human KB-VIN cells assessed as increase in activated gammaH2AX expression by Western blot analysis; assay type: functional, cell-based; method in brief: as §1
[7] = Antiproliferative activity against human KB-VIN cells incubated for 48 hrs by SRB assay; assay type: functional; conditions: KBVIN; method in brief: as §2
[8] = system: KB-VIN; assay: Induction of apoptosis in human KB-VIN cells assessed as increase in cleaved caspase-9 expression at 0.1 to 0.5 uM measured after 24 hrs by Western blot analysis; assay type: functional, cell-based; conditions: dose 0.1-0.5 µM; method in brief: as §1
[9] = system: KB7D; assay: Induction of apoptosis in human KB7D cells assessed as increase in cleaved caspase-3 expression at 0.01 to 0.1 uM measured after 48 hrs by Western blot analysis; assay type: functional, cell-based; conditions: dose 0.01-0.1 µM; method in brief: as §1
[10] = molecular target: T1, Tubulin (Homo sapiens); assay: Induction of microtubule disruption in human KB-VIN cells assessed as polymerized fraction at 0.01 uM measured after 16 hrs by SDS-PAGE analysis (reference value: 23.1 to 25.5%); assay type: cell-based; method in brief: as §3
[11] = system: KB-VIN; assay: Cell cycle arrest in human KB-VIN cells assessed as increase in accumulation at G2/M phase at 0.01 to 0.05 uM measured after 18 to 24 hrs by propidium iodide staining based flow cytometry; assay type: functional; conditions: dose 0.01-0.05 µM, time 18-24 hrs
Method in brief: (§4)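 Cells seeded at 2.5×10^5 per well and exposed to DMSO or compound for the stated times. They were washed in PBS and fixed overnight in ice-cold 70% ethanol at −20 °C. Staining used propidium iodide 80 µg/mL with 0.1% Triton X-100 and RNase A 100 µg/mL in PBS. DNA content was read by FACScan flow cytometry.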

[12] = system: KB-VIN; assay: Induction of apoptosis in human KB-VIN cells assessed as increase in cleaved PARP expression at 0.05 uM measured after 48 hrs by Western blot analysis; assay type: functional, cell-based; method in brief: as §1
[13] = system: KB7D; assay: Cell cycle arrest in human KB7D cells assessed as increase in accumulation at sub-G1 phase at 0.01 to 0.1 uM measured after 48 hrs by propidium iodide staining based flow cytometry; assay type: functional; conditions: dose 0.01-0.1 µM; method in brief: as §4
[14] = system: KB7D; assay: Induction of apoptosis in human KB7D cells assessed as increase in activated gammaH2AX expression by Western blot analysis; assay type: functional, cell-based; method in brief: as §1
[15] = system: KB7D; assay: Induction of apoptosis in human KB7D cells assessed as increase in cleaved PARP expression at 0.01 to 0.1 uM measured after 48 hrs by Western blot analysis; assay type: functional, cell-based; conditions: dose 0.01-0.1 µM; method in brief: as §1
[16] = system: KB-VIN; assay: Cell cycle arrest in human KB-VIN cells assessed as increase in accumulation at sub-G1 phase at 0.05 uM measured after 48 hrs by propidium iodide staining based flow cytometry; assay type: functional; method in brief: as §4
[17] = molecular target: Histone deacetylase 2 (Homo sapiens, UniProt Q92769); assay: Inhibition of recombinant human C-terminal GST-tagged HDAC2 (1 to 488 residues) expressed in baculovirus infected insect cells using RHKKAc-AMC as substrate measured after 60 mins by fluorescence assay
[18] = system: KB-VIN; assay: Cell cycle arrest in human KB-VIN cells assessed as increase in accumulation at sub-G1 phase at 0.5 uM measured after 24 hrs by propidium iodide staining based flow cytometry; assay type: functional; method in brief: as §4
[19] = system: KB7D; assay: Induction of apoptosis in human KB7D cells assessed as increase in activated gammaH2AX expression at 0.1 to 0.5 uM measured after 24 hrs by Western blot analysis; assay type: functional, cell-based; conditions: dose 0.1-0.5 µM; method in brief: as §1
[20] = molecular target: T1, Tubulin (Homo sapiens); assay: Induction of microtubule disruption in human KB-VIN cells at 0.05 uM measured after 24 hrs by DAPI staining based deconvolution fluorescence microscopic analysis; assay type: cell-based
Method in brief: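 Cells on glass coverslips treated 24 h, fixed in 4% paraformaldehyde for 15 min, and permeabilized with 0.5% Triton X-100. Blocked in PBS/2% BSA, stained with anti-beta-tubulin (1:250) and Alexa 488 anti-mouse (1:250), and mounted with DAPI. Imaged by wide-field deconvolution microscopy.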

[21] = molecular target: Histone deacetylase 3/Nuclear receptor corepressor 2 (HDAC3/NCoR2) (Homo sapiens, UniProt O15379); assay: Inhibition of human recombinant HDAC3/NCOR2 using RHKKAc-AMC as substrate measured after 60 mins by fluorescence assay; assay type: protein-complex assay
[22] = system: KB; assay: Antiproliferative activity against human KB cells incubated for 48 hrs by SRB assay; assay type: functional; method in brief: as §2
[23] = system: KB-VIN; assay: Induction of apoptosis in human KB-VIN cells assessed as increase in cleaved caspase-3 expression at 0.1 to 0.5 uM measured after 24 hrs by Western blot analysis; assay type: functional, cell-based; conditions: dose 0.1-0.5 µM; method in brief: as §1
[24] = system: KB-VIN; assay: Induction of apoptosis in human KB-VIN cells assessed as increase in cleaved caspase-8 expression by Western blot analysis; assay type: functional, cell-based; method in brief: as §1
[25] = system: KB7D; assay: Induction of apoptosis in human KB7D cells assessed as increase in cleaved caspase-8 expression at 0.01 to 0.1 uM measured after 48 hrs by Western blot analysis; assay type: functional, cell-based; conditions: dose 0.01-0.1 µM; method in brief: as §1
[26] = molecular target: Histone deacetylase 1 (Homo sapiens, UniProt Q13547); assay: Inhibition of recombinant human full-length C-terminal FLAG-His tagged HDAC1 (1 to 482 residues) expressed in Sf21 insect cells using RHK-K(Ac)-AMC as substrate measured after 60 mins by fluorescence assay
[27] = system: KB7D; assay: Cell cycle arrest in human KB7D cells assessed as increase in accumulation at G2/M phase at 0.01 to 0.05 uM measured after 18 to 24 hrs by propidium iodide staining based flow cytometry; assay type: functional; conditions: dose 0.01-0.05 µM, time 18-24 hrs; method in brief: as §4

Chain of Histone deacetylase 3/Nuclear receptor corepressor 2 (HDAC3/NCoR2) (O15379 whole entry): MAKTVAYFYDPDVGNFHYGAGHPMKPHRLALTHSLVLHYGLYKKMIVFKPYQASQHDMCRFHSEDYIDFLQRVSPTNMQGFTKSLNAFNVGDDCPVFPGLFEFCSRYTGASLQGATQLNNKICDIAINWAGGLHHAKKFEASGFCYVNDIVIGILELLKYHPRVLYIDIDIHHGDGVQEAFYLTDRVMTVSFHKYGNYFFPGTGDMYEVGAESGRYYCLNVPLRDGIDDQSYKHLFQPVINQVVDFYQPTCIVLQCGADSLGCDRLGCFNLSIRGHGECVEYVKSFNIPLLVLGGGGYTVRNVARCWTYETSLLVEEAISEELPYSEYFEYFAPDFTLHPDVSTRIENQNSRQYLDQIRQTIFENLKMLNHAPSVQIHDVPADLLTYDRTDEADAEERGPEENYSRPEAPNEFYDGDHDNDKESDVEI
Chain of Histone deacetylase 3/Nuclear receptor corepressor 2 (HDAC3/NCoR2) (Q9Y618 whole entry, further chain): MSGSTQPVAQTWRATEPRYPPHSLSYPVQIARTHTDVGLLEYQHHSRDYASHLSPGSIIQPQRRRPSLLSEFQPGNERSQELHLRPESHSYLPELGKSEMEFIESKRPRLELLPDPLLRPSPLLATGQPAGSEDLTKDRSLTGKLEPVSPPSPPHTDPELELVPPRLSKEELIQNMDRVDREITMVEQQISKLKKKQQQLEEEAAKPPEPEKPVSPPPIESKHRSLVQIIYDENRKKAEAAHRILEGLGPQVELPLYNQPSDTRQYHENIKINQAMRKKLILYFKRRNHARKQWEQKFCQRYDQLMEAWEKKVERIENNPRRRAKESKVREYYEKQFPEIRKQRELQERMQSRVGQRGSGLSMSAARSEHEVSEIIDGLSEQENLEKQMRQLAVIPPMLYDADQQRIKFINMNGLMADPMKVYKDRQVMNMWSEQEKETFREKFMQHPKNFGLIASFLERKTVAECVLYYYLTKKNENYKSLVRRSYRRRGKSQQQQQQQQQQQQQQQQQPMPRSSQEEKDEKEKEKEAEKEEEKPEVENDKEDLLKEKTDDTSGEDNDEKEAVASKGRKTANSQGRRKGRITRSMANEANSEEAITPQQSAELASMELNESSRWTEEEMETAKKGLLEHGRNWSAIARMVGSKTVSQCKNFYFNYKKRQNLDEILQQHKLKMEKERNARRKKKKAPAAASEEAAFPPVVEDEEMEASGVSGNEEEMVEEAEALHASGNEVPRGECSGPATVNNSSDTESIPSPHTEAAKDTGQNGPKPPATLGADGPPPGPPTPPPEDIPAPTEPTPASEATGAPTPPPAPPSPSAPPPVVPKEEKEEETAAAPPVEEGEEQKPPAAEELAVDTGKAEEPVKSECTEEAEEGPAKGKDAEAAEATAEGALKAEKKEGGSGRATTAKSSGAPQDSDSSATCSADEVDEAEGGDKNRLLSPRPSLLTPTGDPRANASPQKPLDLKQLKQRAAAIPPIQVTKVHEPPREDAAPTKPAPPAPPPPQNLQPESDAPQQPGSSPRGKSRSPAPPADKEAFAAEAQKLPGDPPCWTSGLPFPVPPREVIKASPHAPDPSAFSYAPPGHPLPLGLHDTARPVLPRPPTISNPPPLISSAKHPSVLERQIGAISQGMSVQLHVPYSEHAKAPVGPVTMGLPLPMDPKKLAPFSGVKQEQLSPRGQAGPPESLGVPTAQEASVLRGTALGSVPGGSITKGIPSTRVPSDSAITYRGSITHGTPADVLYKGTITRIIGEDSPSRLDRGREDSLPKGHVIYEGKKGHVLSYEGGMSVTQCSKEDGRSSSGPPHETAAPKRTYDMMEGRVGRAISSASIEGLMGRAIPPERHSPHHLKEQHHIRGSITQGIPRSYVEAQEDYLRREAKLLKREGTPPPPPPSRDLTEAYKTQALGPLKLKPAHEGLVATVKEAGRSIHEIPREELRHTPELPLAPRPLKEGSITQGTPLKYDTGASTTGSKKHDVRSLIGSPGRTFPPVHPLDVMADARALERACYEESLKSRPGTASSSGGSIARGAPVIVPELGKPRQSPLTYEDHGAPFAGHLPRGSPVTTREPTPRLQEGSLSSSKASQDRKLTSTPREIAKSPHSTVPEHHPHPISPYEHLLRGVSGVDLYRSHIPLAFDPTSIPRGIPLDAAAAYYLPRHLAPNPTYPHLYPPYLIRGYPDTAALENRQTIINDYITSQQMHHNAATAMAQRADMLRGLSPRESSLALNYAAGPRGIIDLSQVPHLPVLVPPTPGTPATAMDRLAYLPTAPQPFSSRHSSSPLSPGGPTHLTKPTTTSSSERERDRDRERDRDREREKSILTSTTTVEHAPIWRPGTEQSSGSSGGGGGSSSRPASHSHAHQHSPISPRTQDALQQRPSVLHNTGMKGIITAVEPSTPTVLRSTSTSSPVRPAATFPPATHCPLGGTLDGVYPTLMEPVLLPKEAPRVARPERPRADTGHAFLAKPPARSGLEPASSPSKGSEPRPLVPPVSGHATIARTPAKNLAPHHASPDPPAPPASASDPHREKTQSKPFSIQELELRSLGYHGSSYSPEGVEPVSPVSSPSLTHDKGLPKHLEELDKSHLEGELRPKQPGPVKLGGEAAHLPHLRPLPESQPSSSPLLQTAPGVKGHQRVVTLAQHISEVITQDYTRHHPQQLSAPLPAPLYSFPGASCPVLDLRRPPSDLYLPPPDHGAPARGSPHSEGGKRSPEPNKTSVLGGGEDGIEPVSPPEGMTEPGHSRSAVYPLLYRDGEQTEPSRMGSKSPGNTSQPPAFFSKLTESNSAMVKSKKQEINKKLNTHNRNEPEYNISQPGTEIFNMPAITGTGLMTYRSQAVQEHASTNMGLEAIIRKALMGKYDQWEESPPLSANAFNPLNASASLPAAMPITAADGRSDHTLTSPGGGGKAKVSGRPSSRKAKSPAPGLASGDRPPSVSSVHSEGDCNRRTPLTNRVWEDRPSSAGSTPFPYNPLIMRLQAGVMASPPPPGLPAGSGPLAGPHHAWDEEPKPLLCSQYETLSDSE
Chain of Histone deacetylase 1 (Q13547 whole entry, the tested form may be a part): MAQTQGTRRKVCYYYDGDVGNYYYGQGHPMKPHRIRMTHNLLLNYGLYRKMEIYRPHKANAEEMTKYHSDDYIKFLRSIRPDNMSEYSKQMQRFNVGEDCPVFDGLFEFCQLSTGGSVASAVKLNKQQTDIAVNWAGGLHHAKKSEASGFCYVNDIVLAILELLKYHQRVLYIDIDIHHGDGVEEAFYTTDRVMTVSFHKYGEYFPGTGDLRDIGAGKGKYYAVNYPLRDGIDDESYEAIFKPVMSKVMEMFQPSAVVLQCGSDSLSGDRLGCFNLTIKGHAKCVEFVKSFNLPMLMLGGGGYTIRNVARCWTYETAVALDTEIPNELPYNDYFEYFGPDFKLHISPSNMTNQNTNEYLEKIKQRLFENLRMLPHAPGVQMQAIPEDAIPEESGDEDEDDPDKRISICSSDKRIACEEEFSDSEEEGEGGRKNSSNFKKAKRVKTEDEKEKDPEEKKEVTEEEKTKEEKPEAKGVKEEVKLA
Chain of Histone deacetylase 2 (Q92769 whole entry, the tested form may be a part): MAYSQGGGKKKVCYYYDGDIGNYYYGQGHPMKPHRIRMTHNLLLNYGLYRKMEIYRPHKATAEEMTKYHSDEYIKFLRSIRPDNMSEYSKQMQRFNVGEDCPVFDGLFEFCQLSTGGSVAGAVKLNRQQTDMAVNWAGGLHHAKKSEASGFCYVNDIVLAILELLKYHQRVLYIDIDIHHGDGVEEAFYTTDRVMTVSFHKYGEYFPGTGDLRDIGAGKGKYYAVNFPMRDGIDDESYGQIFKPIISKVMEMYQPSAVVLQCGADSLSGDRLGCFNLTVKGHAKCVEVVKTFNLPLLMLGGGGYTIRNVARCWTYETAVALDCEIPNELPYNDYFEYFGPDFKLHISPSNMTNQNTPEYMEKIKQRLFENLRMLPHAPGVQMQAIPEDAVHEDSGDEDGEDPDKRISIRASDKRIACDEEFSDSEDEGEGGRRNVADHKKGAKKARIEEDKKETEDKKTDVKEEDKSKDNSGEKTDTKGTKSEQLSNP

COc1ccc(S(=O)(=O)Nc2ccccc2NCc2ccc(C(=O)Nc3ccccc3N)cc2)cc1
25.9%: Activity [10]
1470 nM: IC50 [17]
22 nM: GI50 [7]
16%: Activity [5]
10 nM: GI50 [22]
2270 nM: IC50 [21]
active: Activity [1] Dose-dependent effect | Activity [3] | Activity [4] | Activity [6] Dose-dependent effect | Activity [8] | Activity [9] | Activity [11] | Activity [12] | Activity [13] | Activity [14] Dose-dependent effect | Activity [15] | Activity [16] | Activity [18] | Activity [19] | Activity [20] | Activity [23] | Activity [24] Dose-dependent effect | Activity [25] | Activity [27]
1070 nM: IC50 [26]
12 nM: GI50 [2]
